Measurements: ChEMBL document CHEMBL3774373, “Activity and Predicted Nephrotoxicity of Synthetic Antibiotics Based on Polymyxin B” (J Med Chem, 2016)
In brackets after ≈: the same amount, converted by molar mass. Numbered stars: 1 amine (or outer) side, 2 acyl side, 3 side chain; on linkers, the order of the positions; unused ones are H or OH. Bridge positions count the residues as written; N and C are the ends. Square brackets hold non-standard residues; d marks the D form. Peptide text beside a SMILES is read from it. * marks the point of attachment. ξ: configuration not given here. Bip = N[C@@H](Cc1ccc(-c2ccccc2)cc1)C(=O)O; Phe(4-NH2) = Nc1ccc(C[C@H](N)C(=O)O)cc1; ξGly(octyl) = CCCCCCCCC(N)C(=O)O; NH(2-ClPh) = Clc1ccccc1N*; dDab = NCC[C@@H](N)C(=O)O; hSer = N[C@@H](CCO)C(=O)O; Octanoyl = CCCCCCCC(=O)*; Dab = NCC[C@H](N)C(=O)O; CO = O=C([*:1])[*:2]

Columns and labels:
Klebsiella pneumoniae [1] = test: Antibacterial activity against clinical isolate carbapenem and polymyxin resistant Klebsiella pneumoniae Koprana 100650661:1 after 18 hrs by 2 fold serial dilution method; format: functional; details: Koprana 100650661:1, 18 h
Outline: (§1)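 Polymyxin-resistant clinical isolates were grown overnight at 37 °C in NB or MHB with shaking, diluted 50-fold in MHB and grown 1.5–3 h to mid-log phase. The inoculum was 5×10^5 CFU/mL. Compounds were 2-fold broth serial dilutions, final 32 to 0.015 μg/mL; the polymyxin controls ran 128–0.06 μg/mL. The MIC was the lowest concentration with no visible growth after 18 h at 37 °C.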

Pseudomonas aeruginosa [2] = test: Antibacterial activity against clinical isolate polymyxin resistant Pseudomonas aeruginosa FADDI-PA070 after 18 hrs by 2 fold serial dilution method; format: functional; details: FADDI-PA070, 18 h; outline: as §1
Acinetobacter baumannii [3] = test: Antibacterial activity against Acinetobacter baumannii ATCC 19606 after 18 hrs by 2 fold serial dilution method; format: functional; details: ATCC 19606, 18 h
Outline: (§2)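 Overnight cultures in nutrient or Mueller Hinton broth at 37 °C with shaking, diluted 50-fold into fresh MHB and grown 1.5–3 h to mid-log. Inoculum 5×10^5 CFU/mL in 2-fold serial dilutions, final range 32 to 0.015 μg/mL. MIC read visually after 18 h at 37 °C as the lowest concentration with no visible growth.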

Pseudomonas aeruginosa [4] = test: Antibacterial activity against Pseudomonas aeruginosa ATCC 27853 after 18 hrs by 2 fold serial dilution method; format: functional; details: ATCC 27853, 18 h; outline: as §2
Acinetobacter baumannii [5] = test: Antibacterial activity against clinical isolate carbapenem and polymyxin resistant Acinetobacter baumannii Ptyela 100734512:2 after 18 hrs by 2 fold serial dilution method; format: functional; details: Ptyela 100734512:2, 18 h; outline: as §1
Klebsiella pneumoniae [6] = test: Antibacterial activity against Klebsiella pneumoniae ATCC 13883 after 18 hrs by 2 fold serial dilution method; format: functional; details: ATCC 13883, 18 h; outline: as §2
Escherichia coli = test: Antibacterial activity against Escherichia coli ATCC 25922 after 18 hrs by 2 fold serial dilution method; format: functional; details: ATCC 25922, 18 h; outline: as §2
Klebsiella pneumoniae [7] = test: Antibacterial activity against Klebsiella pneumoniae ATCC BAA-2146 expressing NDM-1 after 18 hrs by 2 fold serial dilution method; format: functional; details: ATCC BAA-2146, 18 h
Outline: (§3)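 Overnight cultures at 37 °C in nutrient or Mueller Hinton broth with shaking were diluted 50-fold in MHB and grown 1.5–3 h to mid-log phase. The inoculum was 5×10^5 CFU/mL in MHB. Compounds were 2-fold serially diluted, final 32 to 0.015 μg/mL. After 18 h at 37 °C, the MIC was read visually as the lowest concentration with no visible growth.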

Klebsiella pneumoniae [8] = test: Antibacterial activity against clinical isolate carbapenem and polymyxin resistant Klebsiella pneumoniae 138-16357-20362 after 18 hrs by 2 fold serial dilution method; format: functional; details: 138-16357-20362, 18 h; outline: as §1
Klebsiella pneumoniae [9] = test: Antibacterial activity against multidrug resistant Klebsiella pneumoniae ATCC 700603 after 18 hrs by 2 fold serial dilution method; format: functional; details: Klebsiella pneumoniae, 700603, 18 h; outline: as §3
[10] = Cytotoxicity against human HepG2 cells after 24 hrs by resazurin assay; format: cell-based; details: HepG2 cells
Pseudomonas aeruginosa [11] = test: Antibacterial activity against clinical isolate polymyxin resistant Pseudomonas aeruginosa PA9704 after 18 hrs by 2 fold serial dilution method; format: functional; details: PA9704, 18 h; outline: as §1
Staphylococcus aureus = test: microbe, parasite or virus in culture; details: ATCC 25923, 18 h

| Compound | MIC (Klebsiella pneumoniae [1]) [µg/mL] | MIC (Pseudomonas aeruginosa [2]) [µg/mL] | MIC (Acinetobacter baumannii [3]) [µg/mL] | MIC (Pseudomonas aeruginosa [4]) [µg/mL] | MIC (Acinetobacter baumannii [5]) [µg/mL] | MIC (Klebsiella pneumoniae [6]) [µg/mL] | MIC (Escherichia coli) [µg/mL] | MIC (Klebsiella pneumoniae [7]) [µg/mL] | MIC (Klebsiella pneumoniae [8]) [µg/mL] | MIC (Klebsiella pneumoniae [9]) [µg/mL] | CC50 at 24 h [10] [µM] | MIC (Pseudomonas aeruginosa [11]) [µg/mL] | MIC (Staphylococcus aureus) [µg/mL] |
| --- | --- | --- | --- | --- | --- | --- | --- | --- | --- | --- | --- | --- | --- |
| CCCCCCCC(=O)N[C@@H](CCN)C(=O)N[C@H](C(=O)N[C@H](CCN)C(=O)N[C@H]1CCNC(=O)[C@H]([C@@H](C)O)NC(=O)[C@H](CCN)NC(=O)[C@H](CCN)NC(=O)[C@H](CC(C)C)NC(=O)[C@@H](Cc2ccccc2)NC(=O)[C@H](CCN)NC1=O)[C@@H](C)O (Octanoyl-[Dab]T[dDab][Dab][Dab][dF]L[Dab][Dab]T; lactam 4-C) | > 32 | > 32 | 1 (≈ 0.841 µM) | 2 (≈ 1.68 µM) | > 32 | 0.5 (≈ 0.42 µM) | 4 (≈ 3.36 µM) | 4 (≈ 3.36 µM) | > 32 | 1 (≈ 0.841 µM) | > 300 | 32 (≈ 26.9 µM) | > 32 |
| CCCCCCCCC1NC(=O)[C@H](CCN)NC(=O)[C@@H](NC(=O)[C@H](CCN)NC(=O)[C@@H](NC(=O)[C@H](CCN)NC(=O)CCCCCCC)[C@@H](C)O)CCNC(=O)[C@H]([C@@H](C)O)NC(=O)[C@H](CCN)NC(=O)[C@H](CCN)NC(=O)[C@H](CC(C)C)NC1=O (stereo partly drawn) (Octanoyl-[Dab]T[Dab][Dab][Dab][ξGly(octyl)]L[Dab][Dab]T; lactam 4-C) | 16 (≈ 13.2 µM) | 4 (≈ 3.3 µM) | 1 (≈ 0.825 µM) | 2 (≈ 1.65 µM) | 16 (≈ 13.2 µM) | 2 (≈ 1.65 µM) | 2 (≈ 1.65 µM) | 1 (≈ 0.825 µM) | 16 (≈ 13.2 µM) | 1 (≈ 0.825 µM) | 254 | 8 (≈ 6.6 µM) | 16 (≈ 13.2 µM) |
| CCCCCCCC(=O)N[C@@H](CCN)C(=O)N[C@H](C(=O)N[C@@H](CCN)C(=O)N[C@H]1CCNC(=O)[C@H]([C@@H](C)O)NC(=O)[C@H](Cc2ccc(N)cc2)NC(=O)[C@H](CCN)NC(=O)[C@H](CC(C)C)NC(=O)[C@@H](Cc2ccccc2)NC(=O)[C@H](CCN)NC1=O)[C@@H](C)O (Octanoyl-[Dab]T[Dab][Dab][Dab][dF]L[Dab][Phe(4-NH2)]T; lactam 4-C) | > 32 | > 32 | > 32 | 32 (≈ 25.6 µM) | > 32 | > 32 | 16 (≈ 12.8 µM) | 16 (≈ 12.8 µM) | > 32 | 16 (≈ 12.8 µM) | > 300 | > 32 | > 32 |
| CCCCCCCC(=O)N[C@@H](CCN)C(=O)N[C@H](C(=O)N[C@@H](CCN)C(=O)N[C@H]1CCNC(=O)[C@H]([C@@H](C)O)NC(=O)[C@H](CCN)NC(=O)[C@H](CCN)NC(=O)[C@H](CC(C)C)NC(=O)[C@@H](Cc2ccccc2)NC(=O)[C@H](CCNC(=O)[C@@H](N)CCCNC(=N)N)NC1=O)[C@@H](C)O (Octanoyl-[Dab]T[Dab][Dab][Dab](Arg)[dF]L[Dab][Dab]T; lactam 4-C) | > 32 | > 32 | 32 (≈ 23.8 µM) | 32 (≈ 23.8 µM) | > 32 | 32 (≈ 23.8 µM) | 32 (≈ 23.8 µM) | 16 (≈ 11.9 µM) | > 32 | 16 (≈ 11.9 µM) | > 300 | > 32 | > 32 |
| CCCCCCCC(=O)N[C@@H](CCN)C(=O)N[C@H](C(=O)N[C@@H](CCN)C(=O)N[C@H]1CCNC(=O)[C@H]([C@@H](C)O)NC(=O)[C@H](CCNC(=O)[C@@H](N)CCC(=O)O)NC(=O)[C@H](CCN)NC(=O)[C@H](CC(C)C)NC(=O)[C@@H](Cc2ccccc2)NC(=O)[C@H](CCN)NC1=O)[C@@H](C)O (Octanoyl-[Dab]T[Dab][Dab][Dab][dF]L[Dab][Dab](Glu)T; lactam 4-C) | > 32 | > 32 | 16 (≈ 12.1 µM) | 8 (≈ 6.07 µM) | > 32 | 16 (≈ 12.1 µM) | 4 (≈ 3.03 µM) | 4 (≈ 3.03 µM) | > 32 | 4 (≈ 3.03 µM) | > 300 | > 32 | > 32 |
| CCCCCCCC(=O)N[C@@H](CCN)C(=O)N[C@H](C(=O)N[C@@H](CCN)C(=O)N[C@H]1CCNC(=O)[C@H]([C@@H](C)O)NC(=O)[C@H](CCN)NC(=O)[C@H](CCNC(=O)[C@@H](N)CCC(=O)O)NC(=O)[C@H](CC(C)C)NC(=O)[C@@H](Cc2ccccc2)NC(=O)[C@H](CCN)NC1=O)[C@@H](C)O (Octanoyl-[Dab]T[Dab][Dab][Dab][dF]L[Dab](Glu)[Dab]T; lactam 4-C) | > 32 | > 32 | 4 (≈ 3.03 µM) | 8 (≈ 6.07 µM) | > 32 | 8 (≈ 6.07 µM) | 1 (≈ 0.758 µM) | 4 (≈ 3.03 µM) | > 32 | 4 (≈ 3.03 µM) | > 300 | > 32 | > 32 |
| CCCCCCCC(=O)N[C@@H](CCN)C(=O)N[C@H](C(=O)N[C@@H](CCN)C(=O)N[C@H]1CCNC(=O)[C@H]([C@@H](C)O)NC(=O)[C@H](CCN)NC(=O)[C@H](CCN)NC(=O)[C@H](Cc2ccc(-c3ccccc3)cc2)NC(=O)[C@@H](Cc2ccccc2)NC(=O)[C@H](CCN)NC1=O)[C@@H](C)O (Octanoyl-[Dab]T[Dab][Dab][Dab][dF][Bip][Dab][Dab]T; lactam 4-C) | 32 (≈ 24.6 µM) | 16 (≈ 12.3 µM) | 1 (≈ 0.769 µM) | 2 (≈ 1.54 µM) | 32 (≈ 24.6 µM) | 4 (≈ 3.08 µM) | 1 (≈ 0.769 µM) | 1 (≈ 0.769 µM) | > 32 | 2 (≈ 1.54 µM) | 117 | 16 (≈ 12.3 µM) | 8 (≈ 6.16 µM) |
| CCCCCCCC(=O)N[C@@H](CCN)C(=O)N[C@H](C(=O)N[C@@H](CCN)C(=O)N[C@H]1CCNC(=O)[C@H]([C@@H](C)O)NC(=O)[C@H](CCN)NC(=O)[C@H](CCO)NC(=O)[C@H](CC(C)C)NC(=O)[C@@H](Cc2ccccc2)NC(=O)[C@H](CCN)NC1=O)[C@@H](C)O (Octanoyl-[Dab]T[Dab][Dab][Dab][dF]L[hSer][Dab]T; lactam 4-C) | > 32 | > 32 | 8 (≈ 6.72 µM) | 4 (≈ 3.36 µM) | > 32 | > 32 | 1 (≈ 0.84 µM) | 2 (≈ 1.68 µM) | > 32 | 2 (≈ 1.68 µM) | > 300 | > 32 | > 32 |
| CCCCCCCC(=O)N[C@@H](CCN)C(=O)N[C@H](C(=O)N[C@@H](CCN)C(=O)N[C@H]1CCNC(=O)[C@H]([C@@H](C)O)NC(=O)[C@H](CCN)NC(=O)[C@H](CCN)NC(=O)[C@H](CC(C)C)NC(=O)[C@@H](Cc2ccccc2)NC(=O)[C@H](CCO)NC1=O)[C@@H](C)O (Octanoyl-[Dab]T[Dab][Dab][hSer][dF]L[Dab][Dab]T; lactam 4-C) | > 32 | > 32 | > 32 | > 32 | > 32 | > 32 | 16 (≈ 13.4 µM) | 32 (≈ 26.9 µM) | > 32 | > 32 | > 300 | > 32 | > 32 |
| CCCCCCCC(=O)N[C@H](CCN)C(=O)N[C@H](C(=O)NCC(=O)N[C@H]1CCNC(=O)[C@H]([C@@H](C)O)NC(=O)[C@H](CCN)NC(=O)[C@H](CCN)NC(=O)[C@H](CC(C)C)NC(=O)[C@@H](Cc2ccccc2)NC(=O)[C@H](CCN)NC1=O)[C@@H](C)O (Octanoyl-[dDab]TG[Dab][Dab][dF]L[Dab][Dab]T; lactam 4-C) | > 32 | > 32 | > 64 | 16 (≈ 14 µM) | > 32 | > 32 | > 32 | 32 (≈ 27.9 µM) | > 32 | 8 (≈ 6.98 µM) | > 300 | > 32 | > 64 |
| CC(C)C[C@@H]1NC(=O)[C@@H](Cc2ccccc2)NC(=O)[C@H](CCN)NC(=O)[C@@H](NC(=O)[C@@H](CCN)NC(=O)[C@@H](NC(=O)[C@H](CCN)NC(=O)Nc2ccccc2Cl)[C@@H](C)O)CCNC(=O)[C@H]([C@@H](C)O)NC(=O)[C@H](CCN)NC(=O)[C@H](CCN)NC1=O ({NH(2-ClPh)-CO}-[Dab]T[dDab][Dab][Dab][dF]L[Dab][Dab]T; lactam 4-C) | > 32 | 16 (≈ 13.1 µM) | 2 (≈ 1.64 µM) | 0.5 (≈ 0.411 µM) | > 32 | 0.5 (≈ 0.411 µM) | 1 (≈ 0.822 µM) | 1 (≈ 0.822 µM) | > 32 | 0.5 (≈ 0.411 µM) | > 300 | > 32 | > 32 |
